Hsp70 activator = transcriptional activators of Hsp70 | HeLa Hsp70 promoter luciferase reporter, luminescence; scaled: vehicle 0, proteasome-inhibitor control 100% | activation, % at 10 µM | 200,000 tested, 0.04% active | AID 1203;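 active = activation above the mean across all tested compounds plus 3 SD, cutoff set per campaign, cut at about 5.5% in these data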
HSF-1 act = increases HSF-1 driven luciferase reporter signal; 300,000 tested, 1.7% active; activation, % at 9 µM; NIH3T3-HGL HSF-1 luciferase reporter, MG132, 8 h; 100% = twice DMSO control signal;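 active = mean replicate activation of at least 50% with a set share of replicates each reaching 50%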
L major viab = Leishmania major promastigote growth inhibition; Leishmania major promastigotes, resazurin fluorescence viability; inhibition, % at 10 µM; 200,000 tested, 9% active; AID 1063; in the data active = inhibition above about 50%;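 note: promastigotes grown with compound for 44 hours at 28 °C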
T cruzi inh = T. cruzi replication inhibition; inhibition, % (test concentration not listed); T. cruzi beta-gal in NIH3T3, luminescence, 90 h; 300,000 tested, 1.4% active;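 active = mean inhibition across valid replicates above about 55%, limit read from the data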;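 note: signal also drops with host cell toxicity which is not excluded here; higher percent means less beta-gal luminescence so fewer parasites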
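Test system: β-gal T. cruzi (Tulahuen C4) inside NIH/3T3 cells / Quantity: 5,000 cells/well / Measured by: luminescence from GalScreen with 0.05% NP40, read after 60 min / Medium: DMEM plus 2% FBS / Measure: parasite load inhibition, % / Reagent: Tulahuen C4 trypomastigotes, 5000/well / Schedule: co-culture of at least 90 h after 3 h attachment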
HSF1 inh = HSF1 inhibition | AID 2098 | activity change, negative = inhibition, % at 7.5 µM (by protocol) | NIH3T3-HGL HSE-luciferase, MG132-induced, luminescence 8 h; stronger effect = lower value | 300,000 tested, 0.77% active;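 active = more than half of replicate wells show activity change below -50%, luminescence cut by over half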;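 note: luciferase reports HSF-1 transcriptional activity via heat shock element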
Hits are given with their value. Shown is part of a subset that was picked to be rich in hits.

CCCOc1cccc(C2C(C(=O)c3ccc(C)o3)=C(O)C(=O)N2c2nc(C)c(C(C)=O)s2)c1 (stereo not given) was read as HSF-1 act inactive, T cruzi inh inactive and HSF1 inh inactive.
For Nc1nonc1-n1nnc(C(=O)N/N=C/c2ccc(Br)cc2)c1CSC1=NCCS1 the results were Hsp70 activator inactive, HSF-1 act inactive, L major viab inactive, T cruzi inh inactive and HSF1 inh inactive.
`O=C1CCCC(=O)N1c1ccc(N2CCN(c3ccccc3)CC2)c([N+](=O)[O-])c1` gave Hsp70 activator inactive, HSF-1 act inactive, L major viab inactive, T cruzi inh inactive and HSF1 inh inactive.
Clc1ccc(-c2nnc(-c3ccc(Br)o3)o2)c(Cl)c1 was read as Hsp70 activator inactive, HSF-1 act 60, L major viab inactive, T cruzi inh inactive and HSF1 inh inactive.
For CCCn1c(O)c(N=N)c2ccccc21 the results were Hsp70 activator inactive, HSF-1 act inactive, L major viab inactive, T cruzi inh inactive and HSF1 inh inactive.
Screening CC(=O)N(CN1C(=O)CCC1=O)c1cccc(Cl)c1 returned Hsp70 activator inactive, HSF-1 act inactive, L major viab inactive, T cruzi inh inactive and HSF1 inh inactive.
CC1=CCC2C(=O)N(c3ccc(OC(=O)c4ccco4)cc3)C(=O)C2C1 (stereo not given) was read as Hsp70 activator inactive, HSF-1 act inactive, L major viab inactive, T cruzi inh inactive and HSF1 inh inactive.
Screening CCOC(=O)CN1C(=O)S/C(=C/c2ccc(O)c([N+](=O)[O-])c2)C1=O returned Hsp70 activator inactive, HSF-1 act inactive, L major viab 52, T cruzi inh inactive and HSF1 inh inactive.
For O=C(NCc1ccccn1)c1cc(-c2ccccc2Cl)nc2ccccc12 the results were Hsp70 activator inactive, HSF-1 act inactive, L major viab 87.4, T cruzi inh inactive and HSF1 inh inactive.
Screening COc1cc(NC(=S)NCc2cccnc2)cc(OC)c1OC returned Hsp70 activator inactive, HSF-1 act inactive, L major viab inactive, T cruzi inh inactive and HSF1 inh inactive.
Screening N#CC(C#N)=C1C=CC=CN1/C(=C\c1ccco1)C(=O)c1ccc(-c2ccccc2)cc1 returned Hsp70 activator inactive and L major viab 100.
C(=N\N=C\c1ccncc1)/c1ccncc1 was read as HSF-1 act inactive, T cruzi inh inactive and HSF1 inh inactive.
Screening CC(=O)N/C(=C/c1ccc2c(c1)OCO2)C(=O)NCC(=O)O returned Hsp70 activator inactive, HSF-1 act inactive, L major viab inactive, T cruzi inh inactive and HSF1 inh inactive.
`CC1(C)CC(CCNC(=O)CCl)(c2ccccc2)CCO1` (stereo not given) gave HSF-1 act inactive, T cruzi inh inactive and HSF1 inh inactive.
CCOc1cc(CNc2ccc(OC)cc2)cc(Br)c1OCC(=O)NC(C)(C)C was read as Hsp70 activator inactive, HSF-1 act inactive, L major viab 100, T cruzi inh inactive and HSF1 inh inactive.
COC(=O)c1cn[nH]c1NC(=S)Nc1ccc(C)cc1Cl was read as Hsp70 activator inactive, HSF-1 act inactive, L major viab inactive, T cruzi inh inactive and HSF1 inh inactive.
For O=C(O)CC(Cc1ccc(Br)cc1)C(=O)O (stereo not given) the results were Hsp70 activator inactive, HSF-1 act inactive, L major viab inactive, T cruzi inh inactive and HSF1 inh -76.5.
For O=[N+]([O-])c1cc(S(=O)(=O)NCCCN2CCOCC2)ccc1Cl the results were Hsp70 activator inactive, HSF-1 act inactive, L major viab 98.7, T cruzi inh inactive and HSF1 inh inactive.
`CC1(C(=O)O)CCC(C(=O)Nc2ccc(F)cc2)C1(C)C` (stereo not given) gave HSF-1 act inactive, T cruzi inh inactive and HSF1 inh inactive.
Cc1cc(C(=O)N/N=C/c2cc(Br)cc(Br)c2OC(=O)c2cccc(F)c2)n[nH]1 was read as Hsp70 activator inactive, HSF-1 act inactive, L major viab 98, T cruzi inh 65 and HSF1 inh inactive.
Screening CCOC(=O)C1=C(O)/C(=C/c2ccc(OCC(=O)O)c(OCC)c2)SC1=Nc1ccc(C)cc1 returned Hsp70 activator inactive, HSF-1 act inactive, L major viab inactive, T cruzi inh inactive and HSF1 inh inactive.
`Cc1cccc2nc(COc3ccc(Cl)c4cccnc34)cn12` gave Hsp70 activator inactive, HSF-1 act inactive, L major viab inactive, T cruzi inh inactive and HSF1 inh inactive.
Screening CC(C)(C)NCc1cccn1-c1sc2c(c1C#N)CCCC2 returned Hsp70 activator inactive, HSF-1 act inactive, L major viab 78, T cruzi inh inactive and HSF1 inh inactive.
CCS(=O)(=O)N1CCN(CC2CC3C=CC2C3)CC1 (stereo not given) was read as Hsp70 activator inactive, HSF-1 act inactive, L major viab 93, T cruzi inh inactive and HSF1 inh inactive.
`COc1ccc(-c2cc(C(=O)N/N=C(\C)c3cccnc3)c3ccccc3n2)cc1` gave HSF-1 act inactive, T cruzi inh inactive and HSF1 inh inactive.
Screening Cc1cc(Cl)ccc1C(=O)C1CCCN(C(=O)c2cnsn2)C1 (stereo not given) returned Hsp70 activator inactive, HSF-1 act 50.9, L major viab inactive, T cruzi inh inactive and HSF1 inh inactive.
For CC(=O)n1cc([C@@H]2C=C(C(=O)N3CCOCC3)O[C@H](OCc3ccc(CO)cc3)C2)c2ccccc21 the results were Hsp70 activator inactive, HSF-1 act inactive, L major viab inactive, T cruzi inh inactive and HSF1 inh inactive.
COc1ccc(Cl)cc1NC(=O)C1CCN(S(C)(=O)=O)CC1 was read as HSF-1 act inactive, T cruzi inh inactive and HSF1 inh inactive.
For COCC(C)n1c(C)cc(C(=O)COC(=O)C2=NN(c3ccccc3)C(=O)CC2)c1C (stereo not given) the results were Hsp70 activator inactive, HSF-1 act inactive, L major viab inactive, T cruzi inh inactive and HSF1 inh inactive.
Screening Nc1nc(F)nc2c1ncn2[C@@H]1O[C@H](CO)[C@@H](O)[C@@H]1O returned Hsp70 activator inactive, HSF-1 act inactive, L major viab inactive, T cruzi inh inactive and HSF1 inh inactive.
`Cc1ccc(C(=O)Nc2ccccc2-c2ccccc2)cc1S(=O)(=O)Nc1cccc(C)c1C` gave Hsp70 activator inactive, HSF-1 act inactive, L major viab 63, T cruzi inh 62 and HSF1 inh inactive.
Screening COc1ccc2[nH]c3c(N4CCC(O)(c5cccc(C(F)(F)F)c5)CC4)ncnc3c2c1 returned Hsp70 activator inactive, HSF-1 act inactive, L major viab 100, T cruzi inh inactive and HSF1 inh inactive.
Cc1ccc2c(Cl)cc(Cl)c(OCC(=O)Nc3ccc(C)c(S(=O)(=O)N(C)C)c3)c2n1 was read as Hsp70 activator inactive, HSF-1 act inactive, L major viab 68.4, T cruzi inh inactive and HSF1 inh inactive.
COc1ccc(C(=O)N/C(=C/c2ccc(Cl)cc2)C(=O)Nc2ccc(C(=O)O)cc2)cc1 was read as HSF-1 act inactive, T cruzi inh inactive and HSF1 inh inactive.
`CCOC(=O)C1(Cc2cccc(F)c2)CCN(Cc2cnn(CC)c2C)CC1` gave Hsp70 activator inactive, HSF-1 act inactive, L major viab 69, T cruzi inh inactive and HSF1 inh inactive.
COc1ccccc1N1CCN(C2CCC(C)CC2)CC1 (stereo not given) was read as HSF-1 act inactive, T cruzi inh inactive and HSF1 inh inactive.

High-throughput results (PubChem)
